Laboratory results taken from ChEMBL document CHEMBL3808312, “Bioactive Constituents of Glycyrrhiza uralensis (Licorice): Discovery of the Effective Components of a Traditional Herbal Medicine” (J Nat Prod, 2016).
Activity calls are given as the source filed them. The calls are words filed in the database; no cut-off is given here. Peptide text beside a SMILES is read from it. * marks the point of attachment. Cbz = O=C(OCc1ccccc1)*

How the values were obtained:
[1] = system: SW480; experiment: Inhibition of NFkappaB transcription in human SW480 cells at 10 uM by luciferase reporter gene assay; assay type: cell-based
Outline: (§1)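 SW480 cells (RPMI1640) stably transfected with an NF-κB luciferase reporter. […] MG132 positive control.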

[2] = (§2) Inhibition of NFkappaB transcription in human SW480 cells at by luciferase reporter gene assay; assay type: cell-based; outline: as §1
[3] = system: SW480; experiment: as §2; assay type: cell-based; outline: as §1
[4] = target: T1, Tyrosine-protein phosphatase non-receptor type 1 (Homo sapiens) (UniProt P18031); settings: 5 uM
T1 sequence (whole entry): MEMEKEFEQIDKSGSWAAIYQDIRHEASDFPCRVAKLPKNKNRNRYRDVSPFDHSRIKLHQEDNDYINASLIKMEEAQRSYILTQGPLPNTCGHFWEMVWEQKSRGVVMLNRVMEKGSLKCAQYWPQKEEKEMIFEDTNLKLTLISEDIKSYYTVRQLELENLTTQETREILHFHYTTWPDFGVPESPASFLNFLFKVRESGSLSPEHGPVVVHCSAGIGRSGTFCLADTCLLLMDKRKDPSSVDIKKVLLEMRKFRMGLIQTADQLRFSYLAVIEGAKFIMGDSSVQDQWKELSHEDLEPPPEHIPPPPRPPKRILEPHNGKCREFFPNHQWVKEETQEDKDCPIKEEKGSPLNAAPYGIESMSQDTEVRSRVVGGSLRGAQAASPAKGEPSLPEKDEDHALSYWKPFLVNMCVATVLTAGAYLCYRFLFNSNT

[5] = system: SW480; experiment: Cytotoxicity against human SW480 cells assessed as reduction in cell viability after 24 hrs by MTS assay; assay type: functional, cell-based; settings: SW480, 24 h
Outline: (§3)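 Cells seeded at 5 × 10^3/well and cultured overnight, then exposed to compounds for 24 h. Viability read by MTS. Media: SW480 in RPMI1640, A549 in DMEM, MCF7 in MEM. […] Irinotecan positive control.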

[6] = system: A549; experiment: Cytotoxicity against human A549 cells assessed as reduction in cell viability after 24 hrs by MTS assay; assay type: functional, cell-based; settings: A549, 24 h; outline: as §3
[7] = system: MCF7; experiment: Cytotoxicity against human MCF7 cells assessed as reduction in cell viability after 24 hrs by MTS assay; assay type: functional, cell-based; settings: MCF7, 24 h; outline: as §3
[8] = system: HepG2; experiment: Cytotoxicity against human HepG2 cells assessed as reduction in cell viability after 24 hrs by MTS assay; assay type: functional, cell-based; settings: HepG2, 24 h; outline: as §3
[9] = target: T1, Tyrosine-protein phosphatase non-receptor type 1 (Homo sapiens); experiment: Inhibition of recombinant human PTP1B assessed as hydrolysis of p-nitrophenyl phosphate at 25 uM after 30 mins relative to control
[10] = target: T2, Nuclear factor erythroid 2-related factor 2 (Homo sapiens) (UniProt Q16236); experiment: Activation of NRF2 transcription in human HepG2C8 cells at 10 uM after 6 hrs by luciferase reporter gene assay relative to control; assay type: cell-based
T2 sequence (whole entry): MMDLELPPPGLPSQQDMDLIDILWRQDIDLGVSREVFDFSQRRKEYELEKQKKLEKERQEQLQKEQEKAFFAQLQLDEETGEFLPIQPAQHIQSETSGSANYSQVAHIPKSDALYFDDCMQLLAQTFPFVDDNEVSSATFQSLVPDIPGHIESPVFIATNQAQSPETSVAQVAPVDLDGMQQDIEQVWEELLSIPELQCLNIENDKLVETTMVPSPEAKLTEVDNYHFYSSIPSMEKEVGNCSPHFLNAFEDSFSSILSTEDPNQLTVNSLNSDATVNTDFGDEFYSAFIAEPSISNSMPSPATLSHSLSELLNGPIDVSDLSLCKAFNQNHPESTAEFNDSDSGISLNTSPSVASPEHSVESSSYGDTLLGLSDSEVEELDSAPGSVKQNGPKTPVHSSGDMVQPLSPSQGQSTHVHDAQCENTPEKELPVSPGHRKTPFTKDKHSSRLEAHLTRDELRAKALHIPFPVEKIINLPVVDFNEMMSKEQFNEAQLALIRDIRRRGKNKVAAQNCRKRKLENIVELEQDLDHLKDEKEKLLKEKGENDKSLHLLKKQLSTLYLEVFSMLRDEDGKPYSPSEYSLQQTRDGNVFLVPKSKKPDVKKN
Outline: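 Luciferase reporter in HepG2C8 cells, which are HepG2 stably transfected with an Nrf2 luciferase reporter and grown in MEM. Screened at 10 μM, with dose-response over 2.5−40 μM. Activity expressed as fold of control. tBHQ positive control.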

[11] = system: RAW264.7; experiment: Antiinflammatory activity in mouse RAW264.7 cells assessed as inhibition of LPS-induced nitric oxide production at 10 uM after 24 hrs by Griess assay; assay type: functional; settings: RAW264.7, 24 h
Outline: (§4)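 RAW264.7 cells plated at 1.2 × 10^5/well in RPMI1640 and co-treated with compound and 1 μg/mL LPS for 24 h. Nitrite in medium read with Griess reagent (sulfanilamide/naphthylethylenediamine, phosphoric acid) after 15 min at 37 °C, absorbance 540 nm. […] Curcumin positive control.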

[12] = target: T3, Tyrosinase (Homo sapiens) (UniProt P14679); experiment: Inhibition of tyrosinase (unknown origin) using L-tyrosine as substrate assessed as oxidation of L-tyrosine at 20 uM after 15 mins
T3 sequence (whole entry): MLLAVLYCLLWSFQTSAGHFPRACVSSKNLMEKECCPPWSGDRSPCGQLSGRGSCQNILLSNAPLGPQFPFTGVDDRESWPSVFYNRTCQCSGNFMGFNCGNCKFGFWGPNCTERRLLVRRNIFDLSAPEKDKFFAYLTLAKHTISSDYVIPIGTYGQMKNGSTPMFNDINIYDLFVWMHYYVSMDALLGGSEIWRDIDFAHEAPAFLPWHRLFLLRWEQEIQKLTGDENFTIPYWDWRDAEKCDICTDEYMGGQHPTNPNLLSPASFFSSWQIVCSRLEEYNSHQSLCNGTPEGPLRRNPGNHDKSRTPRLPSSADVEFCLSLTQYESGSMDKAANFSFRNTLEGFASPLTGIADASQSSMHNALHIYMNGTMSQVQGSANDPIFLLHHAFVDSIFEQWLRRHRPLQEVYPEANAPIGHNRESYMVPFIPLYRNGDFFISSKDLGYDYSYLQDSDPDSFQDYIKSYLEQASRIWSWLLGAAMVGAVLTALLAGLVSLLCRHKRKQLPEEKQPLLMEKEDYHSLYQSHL
Outline: (§5)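 Tyrosinase at 333 U/mL (stock) in 45 mM sodium phosphate, pH 6.6, with 2 mM L-tyrosine (stock). Incubated 37 °C for 15 min; oxidation read at 492 nm. Screened at 20 μM; dose-response for IC50. Glyasperin C positive control.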

[13] = system: RAW264.7; experiment: Antiinflammatory activity in mouse RAW264.7 cells assessed as inhibition of LPS-induced nitric oxide production after 24 hrs by Griess assay; assay type: functional, cell-based; settings: RAW264.7, 24 h; outline: as §4
[14] = system: Influenza A virus; experiment: Antiviral activity against Influenza A virus A/WSN/33(H1N1) infected in MDCK cells at 100 uM preincubated with virus for 15 mins followed by cells addition measured at 36 hrs post infection; assay type: functional, A/WSN/1933(H1N1)
Outline: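 MDCK canine kidney cells grown in DMEM and infected with influenza A/WSN/33 (H1N1). Compounds screened at 100 μM. Oseltamivir phosphate served as the positive control.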

[15] = system: MDCK; experiment: Cytotoxicity against MDCK cells after 36 hrs; assay type: cell-based, Canis lupus familiaris; settings: dog
[16] = target: T4, Acetylcholinesterase (Homo sapiens, UniProt P22303); experiment: Inhibition AChE (unknown origin) using ATCI as substrate assessed as hydrolysis of ATCI at 25 uM measured every 1 min for 10 times
T4 sequence (P22303 whole entry): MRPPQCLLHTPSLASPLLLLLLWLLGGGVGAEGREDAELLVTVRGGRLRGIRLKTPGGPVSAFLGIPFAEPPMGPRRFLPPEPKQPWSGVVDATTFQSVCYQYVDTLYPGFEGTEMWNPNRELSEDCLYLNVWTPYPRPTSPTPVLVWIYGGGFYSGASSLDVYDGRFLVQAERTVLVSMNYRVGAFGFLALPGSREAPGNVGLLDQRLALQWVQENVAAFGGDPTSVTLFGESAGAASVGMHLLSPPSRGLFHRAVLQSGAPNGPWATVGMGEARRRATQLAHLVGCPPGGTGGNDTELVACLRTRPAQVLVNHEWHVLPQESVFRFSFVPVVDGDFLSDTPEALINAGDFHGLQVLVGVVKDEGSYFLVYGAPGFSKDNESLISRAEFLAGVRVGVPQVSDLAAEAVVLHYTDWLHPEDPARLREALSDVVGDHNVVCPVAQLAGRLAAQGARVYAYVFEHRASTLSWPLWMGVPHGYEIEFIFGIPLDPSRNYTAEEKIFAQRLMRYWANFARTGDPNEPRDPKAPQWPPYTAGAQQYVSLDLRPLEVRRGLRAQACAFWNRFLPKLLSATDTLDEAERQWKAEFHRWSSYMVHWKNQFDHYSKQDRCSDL
Outline: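 Commercial AChE (added as 0.025 U/mL solution) in Tris-HCl (30 mM, pH 8.0) with DTNB (added as 0.26 mM) and ATCI substrate (added as 0.2 mM); 200 μL mixture at room temperature. Thiocholine release read at 405 nm every min, 10 reads; linear slope taken as rate. Screening at 25 μM; galanthamine positive control.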

[17] = target: T5, Tyrosine-protein phosphatase non-receptor type 1 (Homo sapiens, UniProt P18031); experiment: Inhibition of recombinant human PTP1B assessed as hydrolysis of p-nitrophenyl phosphate
T5 sequence (P18031 whole entry): T1 sequence (whole entry)

[18] = target: T4, Acetylcholinesterase; experiment: Inhibition AChE (unknown origin) using ATCI as substrate assessed as hydrolysis of ATCI after 10 mins measured every 1 min for 10 times
[19] = target: T6, Tyrosinase (Homo sapiens, UniProt P14679); experiment: Inhibition of tyrosinase (unknown origin) using L-tyrosine as substrate assessed as oxidation of L-tyrosine after 15 mins; outline: as §5
T6 sequence (P14679 whole entry): T3 sequence (whole entry)

Structure (SMILES): CC(C)C[C@@H](C=O)NC(=O)[C@H](CC(C)C)NC(=O)[C@H](CC(C)C)NC(=O)OCc1ccccc1 [MG-132] (Cbz-Leu-Leu-Leu-aldehyde)
- inhibition [1]: 23%
- IC50 [2]: 29.5 µM
- inhibition [3]: Dose-dependent effect

Structure (SMILES): C[C@H]1[C@H](C)CC[C@]2(C(=O)O)CC[C@]3(C)C(=CC[C@@H]4[C@@]5(C)CC[C@H](O)C(C)(C)[C@@H]5CC[C@]43C)[C@H]12
- inhibition [4]: 45%

Structure (SMILES): COc1c(-c2ccc(O)cc2)oc2cc(O)c(CC=C(C)C)c(O)c2c1=O
- IC50 [5]: 16.1 µM
- IC50 [6]: 23.1 µM
- IC50 [7]: 7.3 µM
- IC50 [8]: 10.8 µM
- inhibition [9]: 52%

Structure (SMILES): CC(C)=CCc1c(O)cc2occ(-c3ccc(O)c(O)c3)c(=O)c2c1O
- IC50 [5]: 12 µM
- IC50 [6]: 20.3 µM
- IC50 [7]: 7 µM
- IC50 [8]: 6 µM

Structure (SMILES): COc1c2c(cc(O)c1CC=C(C)C)OCC(c1ccc(O)cc1O)=C2
- fold change (FC) [10]: 4.7
- inhibition at 10 µM [11]: > 50%
- inhibition [12]: inactive
- IC50 [13]: 8.1 µM
- Activity [14]: >30%

Structure (SMILES): COc1c(CC=C(C)C)c(O)cc2oc(-c3ccc(O)cc3O)cc12 [LICOCOUMARONE]
- inhibition [1]: > 30%
- IC50 [2]: 5.1 µM
- inhibition [3]: Dose-dependent effect
- IC50 [13]: 8.5 µM
- inhibition [9]: > 90%
- Activity [14]: >30%

Structure (SMILES): CC(C)=CCc1c(O)ccc(-c2coc3cc(O)c(CC=C(C)C)c(O)c3c2=O)c1O
- IC50 [5]: 6.4 µM
- Activity [15]: Toxic
- IC50 [6]: 7.1 µM
- inhibition [16]: 71%
- IC50 [7]: 6 µM
- IC50 [8]: 1.1 µM
- inhibition [9]: > 95%
- IC50 [17]: 0.4 µM

Structure (SMILES): COc1c(CC=C(C)C)c(O)cc2c1C[C@H](c1ccc(O)c(CC=C(C)C)c1O)CO2 [LICORICIDIN]
- IC50 [5]: 7.1 µM
- Activity [15]: Toxic
- IC50 [18]: 15.5 µM
- IC50 [6]: 6.9 µM
- inhibition [16]: 82%
- IC50 [7]: 5.2 µM
- IC50 [8]: 0.3 µM
- inhibition [9]: > 95%

Structure (SMILES): CC(C)=CCc1cc(-c2coc3cc(O)c(CC=C(C)C)c(O)c3c2=O)cc(O)c1O
- IC50 [5]: 6.5 µM
- Activity [15]: Toxic
- IC50 [6]: 6.4 µM
- IC50 [7]: 6.6 µM
- IC50 [8]: 4.4 µM
- inhibition [9]: > 95%
- IC50 [17]: 3 µM

Structure (SMILES): COc1cc2occ(-c3ccc(O)cc3O)c(=O)c2c(O)c1CC=C(C)C
- IC50 [18]: 9.9 µM
- inhibition [16]: 83%

Structure (SMILES): COc1c(CC=C(C)C)c(O)cc2c1C[C@H](c1ccc(O)cc1O)CO2 [GLYASPERIN C]
- IC50 [19]: 0.177 µM
- inhibition [12]: > 95%
